What was measured:
P2Y purinoceptor 1 [1] = target: T1, P2Y purinoceptor 1 (Homo sapiens, UniProt P47900); assay: Antagonist activity at human P2Y1 receptor in HEK293 cells assessed as intracellular calcium level by FLIPR; format: functional, cell-based
P2Y purinoceptor 1 [2] = target: T1, P2Y purinoceptor 1; assay: Displacement of [33P]2-Mes-ADP from human recombinant P2Y1 receptor expressed in human U20S cells; format: cell-based, U2OS
Procedure, shortened: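 Membranes from BacMam-transduced U2OS cells expressing human P2Y1, [33P]-2-MeS-ADP radioligand, 0.5 mg WGA-SPA beads. Buffer: 15 mM Hepes, 145 mM NaCl, 0.1 mM MgCl2, 5 mM EDTA, 5 mM KCl. Test compound at various concentrations or DMSO vehicle. Incubated 1 h at room temperature to completion, centrifuged at 2000g, then counted.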

Platelet = assay: Inhibition of ADP-induced human platelet aggregation; format: functional, cell-based
Procedure, shortened: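 Washed human platelets preincubated with compound for 5 min, then challenged with 10 µM ADP; aggregation followed by light transmittance aggregometry; IC50 reported.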

T1 sequence (P47900 whole entry): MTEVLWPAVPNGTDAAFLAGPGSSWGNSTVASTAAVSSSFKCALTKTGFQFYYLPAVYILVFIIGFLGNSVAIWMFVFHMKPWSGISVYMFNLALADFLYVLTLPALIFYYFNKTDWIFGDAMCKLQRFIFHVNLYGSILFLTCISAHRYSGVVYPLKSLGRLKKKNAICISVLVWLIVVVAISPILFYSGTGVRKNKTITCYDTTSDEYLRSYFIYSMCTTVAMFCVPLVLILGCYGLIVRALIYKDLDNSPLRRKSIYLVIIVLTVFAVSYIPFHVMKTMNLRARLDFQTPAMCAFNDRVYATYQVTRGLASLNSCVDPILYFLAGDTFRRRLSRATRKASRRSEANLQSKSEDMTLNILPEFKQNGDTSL

Row | SMILES | IC50 (P2Y purinoceptor 1 [1]) | Ki (P2Y purinoceptor 1 [2]) | other results
1 | CC[C@@H]1[C@@H](C)[C@H](N(C)c2ccccc2)c2ccccc2N1C(=O)c1ccc(OC)cc1 | > 25000 nM | – | –
2 | CC[C@@H]1[C@@H](C)[C@H](Nc2ccccc2)c2ccccc2N1C(=O)Nc1ccccc1Cl | > 25000 nM | – | –
3 | CC[C@@H]1[C@@H](C)[C@H](Nc2ccccc2)c2ccccc2N1C(=O)Nc1ccccc1 | 1600 nM | 400 nM | –
4 | CC[C@@H]1[C@@H](C)[C@H](Nc2ccccc2)c2ccccc2N1C(=O)c1cccc(OC(F)(F)F)c1 | > 25000 nM | – | –
5 | CC[C@@H]1[C@@H](C)[C@H](Nc2ccccc2)c2ccccc2N1C(=O)Nc1ccc(Cl)cc1 | 2000 nM | 300 nM | –
6 | CC[C@@H]1[C@@H](C)[C@H](Nc2ccccc2)c2ccccc2N1C(=O)Nc1ccc(OC)cc1 | 6000 nM | – | –
7 | CC[C@@H]1C[C@@H](Nc2ccccc2)c2ccccc2N1C(=O)c1ccc(OC)cc1 | > 25000 nM | – | –
8 | COc1ccc(C(=O)N2C[C@@H](C)[C@H](Nc3ccccc3)c3ccccc32)cc1 | 10000 nM | – | –
9 | COc1ccc(C(=O)N2CC[C@H](Nc3ccccc3)c3ccccc32)cc1 | > 25000 nM | – | –
10 | CC[C@H]1[C@H](C)[C@@H](Nc2ccccc2)c2ccccc2N1C(=O)Nc1cc(Cl)cc(Cl)c1 | > 25000 nM | – | –
11 | CC[C@@H]1[C@@H](C)[C@H](Nc2ccccc2)c2ccccc2N1C(=O)c1ccccc1 | 25000 nM | – | –
12 | CC[C@@H]1C[C@H](Nc2ccccc2)c2ccccc2N1C(=O)c1ccc(OC)cc1 | 3200 nM | 800 nM | –
13 | CC[C@@H]1[C@@H](C)[C@H](Nc2ccccc2)c2ccccc2N1C(=O)Nc1cccc(OC)c1 | 1600 nM | 500 nM | –
14 | CC[C@@H]1[C@@H](C)[C@H](Nc2ccccc2)c2ccccc2N1C(=O)Nc1cc(Cl)cc(Cl)c1 (stereo in doubt; 16) | – | – | IC50 (P2Y purinoceptor 1 [1]; hek293): 600 nM; Ki (P2Y purinoceptor 1 [2]; u2os): 70 nM; IC50 (Platelet): 504 nM

Now from value to molecule, other results behind:

Row | IC50 (P2Y purinoceptor 1 [1]) | Ki (P2Y purinoceptor 1 [2]) | SMILES | other results
15 | 1600 nM | 500 nM | CC[C@@H]1[C@@H](C)[C@H](Nc2ccccc2)c2ccccc2N1C(=O)c1ccc([N+](=O)[O-])cc1 | –
16 | 800 nM | 100 nM | CC[C@@H]1[C@@H](C)[C@H](Nc2ccccc2)c2ccccc2N1C(=O)c1ccc(Br)cc1 | –
17 | 1000 nM | 300 nM | CC[C@@H]1[C@@H](C)[C@H](Nc2ccccc2)c2ccccc2N1C(=O)Nc1cccc(Cl)c1 | –
18 | 800 nM | 200 nM | CC[C@@H]1[C@@H](C)[C@H](Nc2ccccc2)c2ccccc2N1C(=O)Nc1cc(OC)cc(OC)c1 | –
19 | 1300 nM | 400 nM | CC[C@@H]1[C@@H](C)[C@H](Nc2ccccc2)c2ccccc2N1C(=O)c1ccc(Cl)cc1 | –
20 | 1000 nM | 100 nM | CC[C@@H]1[C@@H](C)[C@H](Nc2ccccc2)c2ccccc2N1C(=O)Nc1cccc(Br)c1 | –
21 | 800 nM | 400 nM | CC[C@@H]1[C@@H](C)[C@H](Nc2ccccc2)c2ccccc2N1C(=O)c1ccc(OC)cc1 | –
22 | 1000 nM | 100 nM | CC[C@@H]1[C@@H](C)[C@H](Nc2ccccc2)c2ccccc2N1C(=O)c1ccc(OC(F)(F)F)cc1 | –
23 | 600 nM | 70 nM | CC[C@@H]1[C@@H](C)[C@H](Nc2ccccc2)c2ccccc2N1C(=O)Nc1cc(Cl)cc(Cl)c1 (stereo in doubt; 6i) | –
